# Results published in ChEMBL document CHEMBL1149127, “Synthesis and antitubulin activity of N1- and N4-substituted 3,5-dinitro sulfanilamides against African trypanosomes and Leishmania” (J Med Chem, 2004).
# Assays:
# Leishmania donovani [1] = assay: Inhibition percentage of Leishmanial tubulin assembly at a concentration of 10 uM.
# How it was run: (§1)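 Leishmanial tubulin turbidity assay. Compounds added in 50% DMSO. Assembly started on ice by adding cold GTP in 25% DMSO. Turbidity followed at 351 nm while warming to 30 °C. Single-concentration tests run at 10 µM.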
# Tubulin (Sus scrofa) = Tubulin (Sus scrofa) (UniProt P02554+P02550); assay: Inhibition of porcine brain tubulin assembly at 40 uM
# How it was run: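 Porcine brain tubulin purified by DEAE-Sepharose and a warm assembly cycle. Compound at 40 µM added in 100% DMSO. Assembly started on ice with cold GTP in water. Turbidity read at 351 nm while warming to 37 °C. Percent inhibition determined.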
# Leishmania donovani [2] = assay: Inhibitory concentration against Leishmania donovani axenic amastigotes was determined in vitro; format: functional, organism-based
# Trypanosoma brucei = assay: microbe, parasite or virus in culture; format: functional, organism-based
# PC-3 = assay: In vitro cytotoxicity against mouse PC3 prostate cancer cell line.; format: functional, cell-based; settings: Homo sapiens
# J774 = assay: In vitro cytotoxicity against mouse J774 macrophages.; format: functional, cell-based
# Mus musculus [3] = assay: Average survival time for mice infected with Trypanosoma brucei ST1B 795 when treated with 20 mg/kg administered intraperitoneally; format: functional; settings: route intraperitoneal
# How it was run: (§2)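 Female NMRI mice (20-25 g) were infected ip with 10⁴ T. b. brucei STIB 795 bloodstream forms and randomly assigned to groups of four. Starting 4 days after infection, 20 mg/kg was given ip for 4 consecutive days. Vehicle was DMSO diluted with water, with final DMSO below 10%. Day of death was recorded for each mouse.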
# Mus musculus [4] = assay: Tested against Trypanosoma brucei strain ST1B 795 in mice as cured to tested at 20 mg/kg/day administered intraperitoneally; 0/4; format: functional; settings: route intraperitoneal
# [5] = Inhibition of Leishmanial tubulin assembly; set-up: species or system Leishmania donovani; how it was run: as §1
# [6] = Tested for toxicity against mice by intraperitoneal administration; No signs of toxicity; settings: mouse, in vivo, ip
# [7] = test system: Tubulin (Leishmania donovani); assay: Inhibition percentage of Leishmanial tubulin assembly at a concentration of 10 uM
# Mus musculus [8] = assay: Average survival time for mice infected with Trypanosoma brucei ST1B 795 when treated with 20 mg/kg administered i.p.; format: functional; settings: route intraperitoneal; how it was run: as §2
# Tubulin (Sus scrofa), sequence (P02550 whole entry, looked up): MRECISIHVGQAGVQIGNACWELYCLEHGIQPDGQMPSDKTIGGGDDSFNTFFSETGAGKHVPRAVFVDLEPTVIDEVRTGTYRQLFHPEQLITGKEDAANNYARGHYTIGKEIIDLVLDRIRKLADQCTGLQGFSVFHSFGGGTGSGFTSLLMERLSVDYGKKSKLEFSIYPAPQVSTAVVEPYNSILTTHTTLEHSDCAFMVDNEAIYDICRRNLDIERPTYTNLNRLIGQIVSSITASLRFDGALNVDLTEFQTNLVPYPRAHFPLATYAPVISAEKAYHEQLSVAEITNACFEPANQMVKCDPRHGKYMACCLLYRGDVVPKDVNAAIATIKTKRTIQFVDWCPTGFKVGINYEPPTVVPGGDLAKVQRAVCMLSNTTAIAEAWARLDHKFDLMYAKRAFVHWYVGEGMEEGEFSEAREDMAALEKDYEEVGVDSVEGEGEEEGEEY
# Tubulin (Sus scrofa), sequence (P02554 whole entry, looked up): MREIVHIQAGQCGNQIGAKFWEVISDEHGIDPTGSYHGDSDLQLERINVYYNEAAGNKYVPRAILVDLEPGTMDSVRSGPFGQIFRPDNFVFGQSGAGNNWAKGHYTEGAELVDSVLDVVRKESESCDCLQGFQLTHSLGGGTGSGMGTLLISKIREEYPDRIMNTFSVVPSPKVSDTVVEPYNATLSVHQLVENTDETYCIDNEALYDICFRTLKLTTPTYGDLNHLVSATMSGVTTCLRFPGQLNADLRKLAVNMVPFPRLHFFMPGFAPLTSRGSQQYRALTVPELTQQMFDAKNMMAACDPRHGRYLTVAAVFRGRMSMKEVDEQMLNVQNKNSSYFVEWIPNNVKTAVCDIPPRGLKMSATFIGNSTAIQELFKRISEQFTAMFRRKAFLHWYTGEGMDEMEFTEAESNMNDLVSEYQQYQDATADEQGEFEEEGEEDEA
SMILES,inhibition (Leishmania donovani [1]) [%],inhibition (Tubulin (Sus scrofa)) [%],IC50 (Leishmania donovani [2]) [µM],IC50 (Trypanosoma brucei) [µM],IC50 (PC-3) [µM],IC50 (J774) [µM],other results
CCCN(CCC)c1c([N+](=O)[O-])cc(S(=O)(=O)NC)cc1[N+](=O)[O-],< 20,< 20,> 100,5.3,,,
CCCCCCN(CCCCCC)S(=O)(=O)c1cc([N+](=O)[O-])c(N(CCC)CCC)c([N+](=O)[O-])c1,,,> 100,> 50,,,
CCCN(CCC)c1c([N+](=O)[O-])cc(S(=O)(=O)N2CCCC2)cc1[N+](=O)[O-],,,47,6.5,,,
CCCN(CCC)c1c([N+](=O)[O-])cc(S(=O)(=O)N(c2ccccc2)c2ccccc2)cc1[N+](=O)[O-],,,> 100,7,> 100,> 100,
CCCN(CCC)c1c([N+](=O)[O-])cc(S(=O)(=O)NCC)cc1[N+](=O)[O-],,,> 100,5.4,,,
CCCN(CCC)c1c([N+](=O)[O-])cc(S(N)(=O)=O)cc1[N+](=O)[O-] [ORYZALIN],,,65,12,56,44,
CCCNS(=O)(=O)c1cc([N+](=O)[O-])c(N(CCC)CCC)c([N+](=O)[O-])c1,< 20,,54,8.9,,,
CCCCN(CCCC)c1c([N+](=O)[O-])cc(S(=O)(=O)Nc2ccccc2)cc1[N+](=O)[O-],104,< 20,2.6,0.12,13,12,Survival (Mus musculus [3]): 8 days; Activity (Mus musculus [4]): 0; IC50 [5]: 6.9 µM; Dose [6]: 20 mg/kg
CCCN(CCC)c1c([N+](=O)[O-])cc(S(=O)(=O)Nc2ccc(C)cc2)cc1[N+](=O)[O-],< 20,< 20,32,13,21,11,
CCCCCNS(=O)(=O)c1cc([N+](=O)[O-])c(N(CCC)CCC)c([N+](=O)[O-])c1,,,43,17,,,
CCCN(CCC)c1c([N+](=O)[O-])cc(S(=O)(=O)Nc2cccc(C)c2)cc1[N+](=O)[O-],< 20,< 20,23,1.9,25,16,
CCCN(CCC)c1c([N+](=O)[O-])cc(S(=O)(=O)NC2CCCC2)cc1[N+](=O)[O-],,,50,11,,,inhibition [7]: < 20%; Activity (Mus musculus [4]): 0; Dose [6]: No signs of toxicity
CCCN(CCC)c1c([N+](=O)[O-])cc(S(=O)(=O)NC2CC2)cc1[N+](=O)[O-],,,43,3.4,,,
CCCN(CCC)c1c([N+](=O)[O-])cc(S(=O)(=O)NC(C)C)cc1[N+](=O)[O-],,,> 100,4.1,,,
CCCN(CCC)c1c([N+](=O)[O-])cc(S(=O)(=O)Nc2cccc(Cl)c2)cc1[N+](=O)[O-],57,< 20,5.5,2.1,18,8.7,
Cc1ccc(C(=O)Nc2ccc(S(=O)(=O)O)c3cc(S(=O)(=O)O)cc(S(=O)(=O)O)c23)cc1NC(=O)c1cccc(NC(=O)Nc2cccc(C(=O)Nc3cc(C(=O)Nc4ccc(S(=O)(=O)O)c5cc(S(=O)(=O)O)cc(S(=O)(=O)O)c45)ccc3C)c2)c1 [SURAMIN],,,,0.21,,,
CCCCN(CCCC)S(=O)(=O)c1cc([N+](=O)[O-])c(N(CCC)CCC)c([N+](=O)[O-])c1,,,48,38,,,

SMILES,inhibition (Leishmania donovani [1]) [%],inhibition (Tubulin (Sus scrofa)) [%],IC50 (Leishmania donovani [2]) [µM],IC50 (Trypanosoma brucei) [µM],IC50 (PC-3) [µM],IC50 (J774) [µM],other results
CCCCNS(=O)(=O)c1cc([N+](=O)[O-])c(N(CCC)CCC)c([N+](=O)[O-])c1,,< 20,50,12,,,
COc1cc2cc(c1Cl)N(C)C(=O)C[C@H](OC(=O)C(C)C)[C@]1(C)O[C@@H]1[C@H](C)[C@@H]1C[C@@](O)(NC(=O)O1)[C@H](OC)/C=C/C=C(\C)C2 [ANSAMITOCIN P3],,,,,6e-05,0.00047,
CCCN(CCC)c1c([N+](=O)[O-])cc(S(=O)(=O)Nc2cc(Cl)cc(Cl)c2)cc1[N+](=O)[O-],102,< 20,3.7,8,11,5.1,IC50 [5]: 5.8 µM
CCCCCCNS(=O)(=O)c1cc([N+](=O)[O-])c(N(CCC)CCC)c([N+](=O)[O-])c1,,,26,15,,,
CCCN(CCC)c1c([N+](=O)[O-])cc(S(=O)(=O)Nc2ccc(Cl)c(Cl)c2)cc1[N+](=O)[O-],< 20,< 20,5,7.9,15,7.2,
CCCN(CCC)c1c([N+](=O)[O-])cc(S(=O)(=O)N(CC)CC)cc1[N+](=O)[O-],,,27,8.3,,,
CCCN(CCC)c1c([N+](=O)[O-])cc(S(=O)(=O)Nc2cccc(OC)c2)cc1[N+](=O)[O-],39,< 20,8.1,1.3,36,25,
CCCN(CCC)c1c([N+](=O)[O-])cc(S(=O)(=O)N(C)c2ccccc2)cc1[N+](=O)[O-],< 20,,21,1,> 100,11,
CCCN(CCC)c1c([N+](=O)[O-])cc(S(=O)(=O)Nc2ccccc2)cc1[N+](=O)[O-],89,14,5,0.41,31,28,Survival (Mus musculus [8]): 8 days; Activity (Mus musculus [4]): 0; IC50 [5]: 6.7 µM; Dose [6]: 20 mg/kg
N=C(N)c1ccc(OCCCCCOc2ccc(C(=N)N)cc2)cc1 [PENTAMIDINE],,,,0.013,,,
CCCN(CCC)c1c([N+](=O)[O-])cc(S(=O)(=O)Nc2ccccn2)cc1[N+](=O)[O-],,,60,9.2,,45,
CCCN(CCC)c1c([N+](=O)[O-])cc(S(=O)(=O)Nc2ccc(Cl)cc2)cc1[N+](=O)[O-],< 20,< 20,13,13,16,10,
CCN(CC)c1c([N+](=O)[O-])cc(S(=O)(=O)Nc2ccccc2)cc1[N+](=O)[O-],< 20,< 20,11,2.8,56,48,
CCCN(CCC)c1c([N+](=O)[O-])cc(S(=O)(=O)N2CCOCC2)cc1[N+](=O)[O-],,,> 100,> 100,,,
CCCN(CCC)c1c([N+](=O)[O-])cc(S(=O)(=O)N(CCC)CCC)cc1[N+](=O)[O-],,,55,17,,,
CCCN(CCC)c1c([N+](=O)[O-])cc(S(=O)(=O)Nc2ccc(OC)cc2)cc1[N+](=O)[O-],< 20,< 20,32,19,31,15,Activity (Mus musculus [4]): 0; Dose [6]: No signs of toxicity
CCCN(CCC)c1c([N+](=O)[O-])cc(S(=O)(=O)N(C)C)cc1[N+](=O)[O-],,,> 100,5.8,,,
